≈ marks a conversion by molar mass, not a printed value.
Legend:
Format in all cases: functional
Haemophilus parasuis [1] = assay: Antimicrobial activity against Haemophilus parasuis ATCC 19417; settings: Glaesserella parasuis
Procedure, shortened: (§1)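 H. parasuis isolates grown on chocolate agar and in Haemophilus test medium broth at 37°C under microaerophilic conditions (5% CO2). Susceptibility was profiled by disk diffusion and broth microdilution in Haemophilus test medium for fastidious bacteria, following a previously described method.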

Haemophilus parasuis [2] = assay: Antimicrobial activity against Haemophilus parasuis BB 1023; settings: Glaesserella parasuis; procedure, shortened: as §1
Haemophilus parasuis [3] = assay: Antimicrobial activity against Haemophilus parasuis BB 1025; settings: Glaesserella parasuis; procedure, shortened: as §1
Haemophilus parasuis [4] = assay: Antimicrobial activity against Haemophilus parasuis BB 1022; settings: Glaesserella parasuis; procedure, shortened: as §1
Haemophilus parasuis [5] = assay: Antimicrobial activity against Haemophilus parasuis BB 1018; settings: Glaesserella parasuis; procedure, shortened: as §1
Escherichia coli [6] = assay: Antimicrobial activity against Escherichia coli
Escherichia coli [7] = assay: Antimicrobial activity against Escherichia coli pB1000 expressing ROB1 beta lactamase
Haemophilus parasuis [8] = assay: Antimicrobial activity against Haemophilus parasuis BB 1021; settings: Glaesserella parasuis; procedure, shortened: as §1
Haemophilus parasuis [9] = assay: Antimicrobial activity against Haemophilus parasuis BB 1020; settings: Glaesserella parasuis; procedure, shortened: as §1
Haemophilus parasuis [10] = assay: Antimicrobial activity against Haemophilus parasuis BB 1024; settings: Glaesserella parasuis; procedure, shortened: as §1
Haemophilus parasuis [11] = assay: Antimicrobial activity against Haemophilus parasuis BB 1019; settings: Glaesserella parasuis; procedure, shortened: as §1
Haemophilus parasuis [12] = assay: Antimicrobial activity against Haemophilus parasuis BB 1026; settings: Glaesserella parasuis; procedure, shortened: as §1

SMILES	MIC (Haemophilus parasuis [1]) [µg/mL]	MIC (Haemophilus parasuis [2]) [µg/mL]	MIC (Haemophilus parasuis [3]) [µg/mL]	MIC (Haemophilus parasuis [4]) [µg/mL]	MIC (Haemophilus parasuis [5]) [µg/mL]	MIC (Escherichia coli [6]) [µg/mL]	MIC (Escherichia coli [7]) [µg/mL]	MIC (Haemophilus parasuis [8]) [µg/mL]	MIC (Haemophilus parasuis [9]) [µg/mL]	MIC (Haemophilus parasuis [10]) [µg/mL]	MIC (Haemophilus parasuis [11]) [µg/mL]	MIC (Haemophilus parasuis [12]) [µg/mL]
CC1(C)S[C@@H]2[C@H](NC(=O)[C@H](N)c3ccc(O)cc3)C(=O)N2[C@H]1C(=O)O [AMOXICILLIN]	≤ 2	> 256	> 256	> 256	> 256	4 (≈ 10.9 µM)	> 256	> 256	> 256	> 256	> 256	≤ 2
N[C@@H](C(=O)N[C@@H]1C(=O)N2C(C(=O)O)=C(Cl)CS[C@H]12)c1ccccc1 [CEFACLOR ANHYDROUS]	≤ 1	> 16	> 16	> 16	> 16	8 (≈ 21.8 µM)	128 (≈ 348 µM)	> 16	> 16	> 16	> 16	≤ 1
CO/N=C(\C(=O)N[C@@H]1C(=O)N2C(C(=O)O)=C(COC(C)=O)CS[C@H]12)c1csc(N)n1 [CEFOTAXIME]	≤ 0.03	0.12 (≈ 0.263 µM)	0.06 (≈ 0.132 µM)	0.06 (≈ 0.132 µM)	0.06 (≈ 0.132 µM)	0.06 (≈ 0.132 µM)	0.06 (≈ 0.132 µM)	0.06 (≈ 0.132 µM)	≤ 0.03	0.06 (≈ 0.132 µM)	0.06 (≈ 0.132 µM)	≤ 0.03
Cc1onc(-c2ccccc2)c1C(=O)N[C@@H]1C(=O)N2[C@@H]1SC(C)(C)[C@@H]2C(=O)O [OXACILLIN]	≤ 0.25	≤ 0.25	≤ 0.25	≤ 0.25	≤ 0.25	> 4	> 4	≤ 0.25	≤ 0.25	≤ 0.25	≤ 0.25	≤ 0.25

Source: ChEMBL document CHEMBL1145490, “Beta-lactam resistance in Haemophilus parasuis Is mediated by plasmid pB1000 bearing blaROB-1” (2007)
